Here are results for 7 molecules from ChEMBL document CHEMBL1143227, “Design, synthesis, and in vitro activity of peptidomimetic inhibitors of myeloid differentiation factor 88” (J Med Chem, 2008).

For data set [1], the target named is Myeloid differentiation primary response protein MyD88 (Homo sapiens) (UniProt Q99836). The data set is described as follows: Inhibition of MyD88 homodimerization by yeast two-hybrid assay. A digest of the protocol:
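Yeast AH109 is cotransformed with AD-MyD88 and BD-MyD88, grown overnight at 30 °C in SGd/-Leu/-Trp, then diluted 1/20 into SGd/-Ade/-His/-Leu/-Trp with compound at a final 100 µM in oxygen-sensor plates. Growth at 30 °C is read by fluorescence (ex 485/em 630 nm, bottom read) every 90 min for 25 readings. Signal is normalized to initial well fluorescence, and growth curves are described by seven curve parameters.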

Data set [2] concerns HeLa. The data set is described as follows: Inhibition of IL-1-alpha-induced NF-kappaB activation in human HeLa cells at 100 uM. Type of data set: functional. The method, boiled down:
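HeLa cells are grown in EMEM with 2 mM glutamine, 1% nonessential amino acids, 7.5% FBS and pen/strep. They are seeded at 3 × 10⁵/well, left overnight, then switched to serum-free EMEM. Compound (DMSO, final 100 µM) is added for 6 h at 37 °C, then recombinant human IL-1 5 ng/mL for 30 min. Activated p65 in about 10 µg lysate protein is read by TransAM colorimetric ELISA (A450). % inhibition uses stimulated and unstimulated controls with and without compound.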

In data set [3] the test system is Mus musculus. The data set is described as follows: Decrease in IL-1-beta-dependent IL6 production in mouse at 50 to 200 mg/kg. Type of data set: functional, organism-based.
Data set [4] relates to HeLa. The data set is described as follows: Toxicity against human HeLa cells at 4 uM by MTT assay. Type of data set: cell-based. For orientation: Formazan colour is commonly taken as a measure of viable cells.
Data set [5] relates to HeLa. The data set is described as follows: Toxicity against human HeLa cells at 8 uM by MTT assay. Type of data set: cell-based.
Data set [6] relates to HeLa. The data set is described as follows: Toxicity against human HeLa cells at 10 uM by MTT assay. Type of data set: cell-based.
The test system of data set [7] is HeLa. The data set is described as follows: Toxicity against human HeLa cells at 20 uM by MTT assay. It is filed as cell-based.
Data set [8] concerns HeLa. The data set is described as follows: Inhibition of IL-1-alpha-induced NF-kappaB activation in human HeLa cells at 4 uM. It is filed as functional.
Data set [9] has as its system HeLa. The data set is described as follows: Inhibition of IL-1-alpha-induced NF-kappaB activation in human HeLa cells at 8 uM. Type of data set: functional.
In data set [10] the test system is HeLa. The data set is described as follows: Inhibition of IL-1-alpha-induced NF-kappaB activation in human HeLa cells at 10 uM. Type of data set: functional.
Data set [11] has as its system HeLa. The data set is described as follows: Inhibition of IL-1-alpha-induced NF-kappaB activation in human HeLa cells at 20 uM. Type of data set: functional.

Activity calls are given as the source filed them. No cut-off for these calls is given here.

Myeloid differentiation primary response protein MyD88 (Homo sapiens), sequence (Q99836 whole entry): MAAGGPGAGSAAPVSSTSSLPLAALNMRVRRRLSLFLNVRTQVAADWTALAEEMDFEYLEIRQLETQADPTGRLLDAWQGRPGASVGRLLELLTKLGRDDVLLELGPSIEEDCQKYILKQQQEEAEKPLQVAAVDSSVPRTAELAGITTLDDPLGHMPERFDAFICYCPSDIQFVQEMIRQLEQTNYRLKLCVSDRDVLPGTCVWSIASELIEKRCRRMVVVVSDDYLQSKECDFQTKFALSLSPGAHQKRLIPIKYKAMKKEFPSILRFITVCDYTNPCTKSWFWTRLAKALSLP

A word on the inhibition: it is the drop in the measured response relative to a control, in per cent. A higher inhibition goes with a response far below the control. Regarding `Cc1cnc(C(=O)Nc2ccc(C(=O)NCCC(=O)N3CCC[C@]34C[C@H]3SCC[C@H](C(N)=O)N3C4=O)cc2)cn1`, the outcome in data set [1] was Active. Besides, at 100 µM the inhibition in data set [2] was 23%.
On to `NC(=O)CN1CCC[C@]2(CCCN2C(=O)CCNC(=O)c2ccc(NC(=O)Cc3cccc4ccccc34)cc2)C1=O`, for which the outcome in [1] was Active. Besides, in data set [2], the inhibition at 100 µM came out at 18%.
For `N=C(N)NCCCCNC(=O)c1ccc2cc(NC(=O)CN3C(=O)[C@@H]4C[C@@H](O)CN4C(=O)c4ccccc43)ccc2c1`, in that order: “Active” and 24%.
On to `NC(=O)[C@H]1CCS[C@@H]2C[C@]3(CCCN3C(=O)Cc3ccc(NC(=O)COc4ccc(Cl)cc4Cl)cc3)C(=O)N12`, for which the outcome in data set [1] and in data set [3] was Active. The inhibition at 100 µM in data set [2] stood at 26%.
The molecule `CC(C)[C@H](NC(=O)CCc1ccccc1)C(=O)N1CCCC1` gave an inhibition at 100 µM in data set [2] of 31%.
As to `CC(C)(C)c1ccc(S(=O)(=O)/C=C/C#N)cc1` [BAY-11-7085], the Activity in [4] worked out at 0%; in data set [5], 0%; in [6], 4%; in [7], 41%. In addition, the inhibition at 4 µM in [8] is 0%. For the same molecule, 8 µM produced 35% inhibition in data set [9]. Further, in [10], at 10 µM the inhibition was 44%. In [11], the inhibition at 20 µM is 65%.
`NC(=O)[C@H]1CCS[C@@H]2C[C@]3(CCCN3C(=O)c3nc(NC(=O)COc4ccc(Cl)cc4)n[nH]3)C(=O)N12`: the outcome in data set [1] was Active. The molecule further came in with an inhibition at 100 µM in data set [2] of 17%.
